The text below walks through data of ChEMBL document CHEMBL4325867, “Synthesis and biological evaluation of novel H6 analogues as drug resistance reversal agents” (Eur J Med Chem, 2019).

Data set [1] in a line: n-octanol/aqueous buffer solution partition coefficient, log P of the compound at pH 6.8 after 4 hrs by HPLC method. The class given is physicochemical. A digest of the protocol:
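Shake-flask partition between n-octanol and pH 6.8 buffer at a 1:1 ratio, room temperature, shaken 4 h. Compound concentration in each phase measured by HPLC.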

The target in data set [2] is ATP-dependent translocase ABCB1 (Homo sapiens, UniProt P08183). As to the kind of experiment: Reversal of P-gp-mediated drug resistance in human KBV cells assessed as potentiation of paclitaxel-induced cytotoxicity by measuring cell survival at 5 uM after 72 hrs by MTT assay (reference value: 98 +/- 19%). The class given is cell-based. (In general: Tetrazolium assays rely on reduction of a dye to a coloured formazan, in cell work by metabolically active cells.)
ATP-dependent translocase ABCB1, sequence (P08183 whole entry): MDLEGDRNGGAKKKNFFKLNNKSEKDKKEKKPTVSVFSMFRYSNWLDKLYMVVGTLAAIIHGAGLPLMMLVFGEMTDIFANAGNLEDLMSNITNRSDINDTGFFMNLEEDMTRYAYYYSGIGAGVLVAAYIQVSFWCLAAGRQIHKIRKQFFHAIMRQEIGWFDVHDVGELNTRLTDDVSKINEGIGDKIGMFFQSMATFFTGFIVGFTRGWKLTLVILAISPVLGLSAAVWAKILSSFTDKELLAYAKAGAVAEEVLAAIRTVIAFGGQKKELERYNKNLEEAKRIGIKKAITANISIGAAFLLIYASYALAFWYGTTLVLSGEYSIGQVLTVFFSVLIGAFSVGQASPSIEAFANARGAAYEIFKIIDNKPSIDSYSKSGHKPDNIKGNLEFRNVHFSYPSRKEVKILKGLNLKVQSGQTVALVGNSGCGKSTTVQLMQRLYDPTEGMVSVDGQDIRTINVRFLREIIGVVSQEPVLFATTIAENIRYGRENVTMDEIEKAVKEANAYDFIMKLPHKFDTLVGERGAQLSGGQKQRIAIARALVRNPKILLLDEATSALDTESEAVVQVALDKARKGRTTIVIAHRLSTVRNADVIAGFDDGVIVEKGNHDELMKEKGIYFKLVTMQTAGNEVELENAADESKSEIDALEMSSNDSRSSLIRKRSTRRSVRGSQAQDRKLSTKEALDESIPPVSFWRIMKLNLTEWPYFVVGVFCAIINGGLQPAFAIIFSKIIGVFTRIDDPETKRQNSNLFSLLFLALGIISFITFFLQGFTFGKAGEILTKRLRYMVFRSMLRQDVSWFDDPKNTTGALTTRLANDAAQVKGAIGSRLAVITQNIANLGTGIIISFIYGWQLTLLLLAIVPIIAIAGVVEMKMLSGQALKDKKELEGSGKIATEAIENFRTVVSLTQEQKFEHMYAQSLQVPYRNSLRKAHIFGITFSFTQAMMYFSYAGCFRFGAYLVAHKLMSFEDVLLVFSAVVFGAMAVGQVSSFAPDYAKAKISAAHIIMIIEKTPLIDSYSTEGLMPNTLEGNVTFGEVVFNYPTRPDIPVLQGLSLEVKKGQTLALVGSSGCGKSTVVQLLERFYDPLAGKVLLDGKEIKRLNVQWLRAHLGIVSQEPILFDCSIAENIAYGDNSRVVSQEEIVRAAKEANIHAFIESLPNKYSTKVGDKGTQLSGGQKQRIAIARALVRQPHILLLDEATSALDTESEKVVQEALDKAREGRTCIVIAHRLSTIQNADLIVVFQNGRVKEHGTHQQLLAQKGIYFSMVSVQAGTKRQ

The nature of data set [3]: Cytotoxicity against human KBV cells assessed as cell survival at 5 uM after 72 hrs by MTT assay relative to control. The class given is cell-based. The following applies: read-out: Survival. The gist of the method:
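KBV cells (RPMI-1640 with 10% heat-inactivated FCS, 37 °C, 5% CO2, log-phase) were seeded in 96-well plates and exposed to compound alone at 5 µM for 72 h. MTT was added and incubated, then DMSO was added. OD was read at 570 nm and survival rate was calculated.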

For orientation: logD means the decadic logarithm of the distribution of all forms, ionised or not, between an organic phase and buffer at a given pH. A low value points to a more hydrophilic compound. As to `CC1(C)CC[C@]2(C(=O)On3nnc4ccccc43)CC[C@]3(C)C(C(=O)C[C@@H]4[C@@]5(C)CCC(=O)[C@@](C)(CO)[C@@H]5CC[C@]43C)[C@@H]2C1` (some centres undefined), the pH-dependent lipophilicity (logD) at 4 h in data set [1] turned out to be 0.14. Also, the Survival in data set [2] is listed as 127%. Moreover, the viability at 72 h, 5 µM in data set [3] came to 110%.

`C[C@H](NC(=O)[C@]12CCC(C)(C)C[C@H]1C1=CC[C@@H]3[C@@]4(C)Cc5nccnc5[C@@](C)(CO)[C@@H]4CC[C@@]3(C)[C@]1(C)CC2)C(=O)O` gave a logD at 4 h in data set [1] of -1.07. Moreover, in data set [2], the Survival came out at 264%. Also, the viability at 72 h, 5 µM in data set [3] came to 98%.

The compound `CC1(C)CC[C@]2(C(=O)O)CC[C@]3(C)C(=CC[C@@H]4[C@@]5(C)Cc6nccnc6[C@@](C)(COC(=O)C6CCCCC6C(=O)O)[C@@H]5CC[C@]43C)[C@@H]2C1` (some centres undefined) yielded a logD at 4 h in data set [1] of -0.33. Moreover, the Survival in data set [2] was determined as 100%. Besides, in data set [3], the viability at 72 h, 5 µM was determined as 95%.

For the compound `CC1(C)CC[C@]2(C(=O)O)CC[C@]3(C)C(=CC[C@@H]4[C@@]5(C)Cc6nccnc6[C@@](C)(COC(=O)c6ccccc6C(=O)O)[C@@H]5CC[C@]43C)[C@@H]2C1`, the log distribution coefficient (logD) at 4 h in data set [1] is -0.66. Further, in data set [2], the Survival stood at 85%. Moreover, the viability at 72 h, 5 µM in data set [3] amounted to 116%.

Turning to `CC1(C)CC[C@]2(C(=O)O)CC[C@]3(C)C(=CC[C@@H]4[C@@]5(C)Cc6nccnc6[C@@](C)(CO)[C@@H]5CC[C@]43C)[C@@H]2C1`, the log distribution coefficient (logD) at 4 h in data set [1] is 0.24. For the same compound, the Survival in data set [2] was found to be 61%. The viability at 72 h, 5 µM in data set [3] turned out to be 89%.

For `COC(=O)CCC(=O)NOC(=O)[C@]12CCC(C)(C)C[C@H]1C1=CC[C@@H]3[C@@]4(C)Cc5nccnc5[C@@](C)(CO)[C@@H]4CC[C@@]3(C)[C@]1(C)CC2`, the logD at 4 h in data set [1] was -1.24. Also, the Survival in data set [2] is reported as 32%. Moreover, the viability at 72 h, 5 µM in data set [3] amounted to 86%.

On to `CC1(C)CC[C@]2(C(=O)OCCCCCOC(=O)[C@]34CCC(C)(C)C[C@H]3C3=CC[C@@H]5[C@@]6(C)CC[C@H](O)[C@@](C)(CO)[C@@H]6CC[C@@]5(C)[C@]3(C)CC4)CC[C@]3(C)C(=CC[C@@H]4[C@@]5(C)CC[C@H](O)[C@@](C)(CO)[C@@H]5CC[C@]43C)[C@@H]2C1`, for which the Survival in data set [2] is recorded as 42%. Also, the viability at 72 h, 5 µM in data set [3] was 123%.

`CC(C)C[C@H](NC(=O)[C@]12CCC(C)(C)C[C@H]1C1=CC[C@@H]3[C@@]4(C)Cc5nccnc5[C@@](C)(CO)[C@@H]4CC[C@@]3(C)[C@]1(C)CC2)C(=O)O` came in with a logD at 4 h in data set [1] of 0.08. Moreover, the Survival in data set [2] is recorded as 76%. Besides, the viability at 72 h, 5 µM in data set [3] is 130%.

In data set [1], `CC1(C)CC[C@]2(C(=O)N[C@@H](CCC(=O)O)C(=O)O)CC[C@]3(C)C(=CC[C@@H]4[C@@]5(C)Cc6nccnc6[C@@](C)(CO)[C@@H]5CC[C@]43C)[C@@H]2C1` returned a log distribution coefficient (logD) at 4 h of -0.66. The Survival in data set [2] was 80%. Further, the viability at 72 h, 5 µM in data set [3] came out at 91%.

Regarding `CC1(C)CC[C@]2(C(=O)n3ccnc3)CC[C@]3(C)C(=CC[C@@H]4[C@@]5(C)CC[C@H](O)[C@@](C)(CO)[C@@H]5CC[C@]43C)[C@@H]2C1`, in data set [1], the log distribution coefficient (logD) at 4 h is -0.4.

`CC1(C)CC[C@]2(C(=O)OCCN)CC[C@]3(C)C(=CC[C@@H]4[C@@]5(C)Cc6nccnc6[C@@](C)(CO)[C@@H]5CC[C@]43C)[C@@H]2C1`: in data set [1], the logD at 4 h was 0.36. In data set [2], the Survival came out at 24%. The viability at 72 h, 5 µM in data set [3] was determined as 116%.

Take `CC1(C)CC[C@]2(C(=O)N[C@@H](CC(=O)O)C(=O)O)CC[C@]3(C)C(=CC[C@@H]4[C@@]5(C)Cc6nccnc6[C@@](C)(CO)[C@@H]5CC[C@]43C)[C@@H]2C1`: the pH-dependent lipophilicity (logD) at 4 h in data set [1] was -0.39. Besides, in data set [2], the Survival came to 81%. For the same compound, the viability at 72 h, 5 µM in data set [3] was 90%.

The compound `CC1(C)CC[C@]2(C(=O)N[C@@H](CO)C(=O)O)CC[C@]3(C)C(=CC[C@@H]4[C@@]5(C)Cc6nccnc6[C@@](C)(CO)[C@@H]5CC[C@]43C)[C@@H]2C1` registered a log distribution coefficient (logD) at 4 h in data set [1] of -0.11. The Survival in data set [2] is given as 76%. For the same compound, the viability at 72 h, 5 µM in data set [3] turned out to be 102%.

Take `CC1(C)CC[C@]2(C(=O)OCCCCOC(=O)[C@]34CCC(C)(C)C[C@H]3C3=CC[C@@H]5[C@@]6(C)CC[C@H](O)[C@@](C)(CO)[C@@H]6CC[C@@]5(C)[C@]3(C)CC4)CC[C@]3(C)C(=CC[C@@H]4[C@@]5(C)CC[C@H](O)[C@@](C)(CO)[C@@H]5CC[C@]43C)[C@@H]2C1`: the Survival in data set [2] came out at 44%. Moreover, the viability at 72 h, 5 µM in data set [3] came out at 92%.

`CC1(C)CC[C@]2(C(=O)On3nnc4ccc(Cl)cc43)CC[C@]3(C)C(=CC[C@@H]4[C@@]5(C)CC[C@H](O)[C@@](C)(CO)[C@@H]5CC[C@]43C)[C@@H]2C1` gave a log distribution coefficient (logD) at 4 h in data set [1] of -0.75. Besides, in data set [2], the Survival was determined as 111%. In addition, the viability at 72 h, 5 µM in data set [3] is 97%.

As for `CC1(C)CC[C@]2(C(=O)O)CC[C@]3(C)C(=CC[C@@H]4[C@@]5(C)CC[C@H](O)[C@@](C)(CO)[C@@H]5CC[C@]43C)[C@@H]2C1` [HEDERAGENIN], the Survival in data set [2] is 100%.

Take `COc1ccc(CCN(C)CCCC(C#N)(c2ccc(OC)c(OC)c2)C(C)C)cc1OC` (centres undefined): the Survival in data set [2] worked out at 23%.

In turn, `CC(C)[C@H](NC(=O)[C@]12CCC(C)(C)C[C@H]1C1=CC[C@@H]3[C@@]4(C)Cc5nccnc5[C@@](C)(CO)[C@@H]4CC[C@@]3(C)[C@]1(C)CC2)C(=O)O` displayed a pH-dependent lipophilicity (logD) at 4 h in data set [1] of -0.78. Moreover, the Survival in data set [2] is listed as 114%. The viability at 72 h, 5 µM in data set [3] stood at 83%.

Consider `CC1(C)CC[C@]2(C(=O)O)CC[C@]3(C)C(C(=O)C[C@@H]4[C@@]5(C)CCC(=O)[C@@](C)(CO)[C@@H]5CC[C@]43C)[C@@H]2C1` (some centres undefined), for which the Survival in data set [2] was 104%. Further, the viability at 72 h, 5 µM in data set [3] is 102%.

On to `CC1(C)CC[C@]2(C(=O)OCCCOC(=O)[C@]34CCC(C)(C)C[C@H]3C3=CC[C@@H]5[C@@]6(C)CC[C@H](O)[C@@](C)(CO)[C@@H]6CC[C@@]5(C)[C@]3(C)CC4)CC[C@]3(C)C(=CC[C@@H]4[C@@]5(C)CC[C@H](O)[C@@](C)(CO)[C@@H]5CC[C@]43C)[C@@H]2C1`, for which the Survival in data set [2] is reported as 45%. The viability at 72 h, 5 µM in data set [3] stood at 107%.

`CC1(C)CC[C@]2(C(=O)On3nnc4cccnc43)CC[C@]3(C)C(=CC[C@@H]4[C@@]5(C)CC[C@H](O)[C@@](C)(CO)[C@@H]5CC[C@]43C)[C@@H]2C1` displayed a logD at 4 h in data set [1] of -0.23. Further, in data set [2], the Survival came to 115%. For the same compound, the viability at 72 h, 5 µM in data set [3] amounted to 94%.

In the case of `CC1(C)CC[C@]2(C(=O)N3CCC[C@H]3C(=O)O)CC[C@]3(C)C(=CC[C@@H]4[C@@]5(C)Cc6nccnc6[C@@](C)(CO)[C@@H]5CC[C@]43C)[C@@H]2C1`, in data set [1], the logD at 4 h is 0.38. In addition, in data set [2], the Survival is recorded as 91%. Further, the viability at 72 h, 5 µM in data set [3] was 121%.

In data set [1], `CC1(C)CC[C@]2(C(=O)On3nnc4ccc(Cl)cc43)CC[C@]3(C)C(C(=O)C[C@@H]4[C@@]5(C)CCC(=O)[C@@](C)(CO)[C@@H]5CC[C@]43C)[C@@H]2C1` (some centres undefined) yielded a log distribution coefficient (logD) at 4 h of 0.1. For the same compound, in data set [2], the Survival is given as 112%. Also, the viability at 72 h, 5 µM in data set [3] was found to be 98%.

`CSCC[C@H](NC(=O)[C@]12CCC(C)(C)C[C@H]1C1=CC[C@@H]3[C@@]4(C)Cc5nccnc5[C@@](C)(CO)[C@@H]4CC[C@@]3(C)[C@]1(C)CC2)C(=O)O` showed a log distribution coefficient (logD) at 4 h in data set [1] of -0.2. Also, the Survival in data set [2] came to 94%. Also, in data set [3], the viability at 72 h, 5 µM was 94%.

On to `CC1(C)CC[C@]2(C(=O)ONC(=O)CCC(=O)O)CC[C@]3(C)C(=CC[C@@H]4[C@@]5(C)Cc6nccnc6[C@@](C)(CO)[C@@H]5CC[C@]43C)[C@@H]2C1`, for which, in data set [1], the logD at 4 h is -0.78. In data set [2], the Survival came out at 112%. Further, the viability at 72 h, 5 µM in data set [3] is 89%.

As for `CC1(C)CC[C@]2(C(=O)OCCOC(=O)[C@]34CCC(C)(C)C[C@H]3C3=CC[C@@H]5[C@@]6(C)CC[C@H](O)[C@@](C)(CO)[C@@H]6CC[C@@]5(C)[C@]3(C)CC4)CC[C@]3(C)C(=CC[C@@H]4[C@@]5(C)CC[C@H](O)[C@@](C)(CO)[C@@H]5CC[C@]43C)[C@@H]2C1`, in data set [2], the Survival was determined as 37%. The viability at 72 h, 5 µM in data set [3] turned out to be 136%.

Take `CC1(C)CC[C@]2(C(=O)N[C@@H](Cc3ccccc3)C(=O)O)CC[C@]3(C)C(=CC[C@@H]4[C@@]5(C)Cc6nccnc6[C@@](C)(CO)[C@@H]5CC[C@]43C)[C@@H]2C1`: the logD at 4 h in data set [1] is -0.32. Also, the Survival in data set [2] was 129%. For the same compound, in data set [3], the viability at 72 h, 5 µM was 94%.

As to `CC1(C)CC[C@]2(C(=O)N[C@@H](Cc3ccc(O)cc3)C(=O)O)CC[C@]3(C)C(=CC[C@@H]4[C@@]5(C)Cc6nccnc6[C@@](C)(CO)[C@@H]5CC[C@]43C)[C@@H]2C1`, in data set [1], the logD at 4 h is -0.03. In addition, in data set [2], the Survival came out at 68%. Moreover, the viability at 72 h, 5 µM in data set [3] worked out at 76%.

On to `CC1(C)CC[C@]2(C(=O)O)CC[C@]3(C)C(=CC[C@@H]4[C@@]5(C)Cc6nccnc6[C@@](C)(COC(=O)CCC(=O)O)[C@@H]5CC[C@]43C)[C@@H]2C1`, for which the logD at 4 h in data set [1] was -0.28. In addition, in data set [2], the Survival was 102%. The viability at 72 h, 5 µM in data set [3] turned out to be 96%.

In data set [1], `CC1(C)CC[C@]2(C(=O)NCC(=O)O)CC[C@]3(C)C(=CC[C@@H]4[C@@]5(C)Cc6nccnc6[C@@](C)(CO)[C@@H]5CC[C@]43C)[C@@H]2C1` showed a log distribution coefficient (logD) at 4 h of -0.43. Moreover, the Survival in data set [2] is given as 101%. Further, the viability at 72 h, 5 µM in data set [3] came to 96%.
